Source: ChEMBL document CHEMBL3994606, “Ring-opened tetrahydro-γ-carbolines display cytotoxicity and selectivity with histone deacetylase isoforms” (Eur J Med Chem, 2017)
Active and inactive are the calls of the source. The rule behind the calls is not given here.

Legend:
A549 = test: Antiproliferative activity against human A549 cells after 48 hrs by SRB assay; assay type: functional; conditions: A549, 48 h
Method in brief: (§1)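 Cells seeded at 3-5 x 10³ cells/well. A T0 plate was fixed with 10% TCA at drug addition, and the rest were incubated 48 h with compound or DMSO, then TCA-fixed and stained with 0.4% SRB in 1% AcOH. Dye was extracted with 10 mM trizma base and read at 515 nm.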

Homo sapiens [1] = species: Homo sapiens; test: Selectivity ratio of IC50 for full length human recombinant C-terminal FLAG-His-tagged HDAC1 to IC50 for full length human recombinant N-terminal GST-tagged HDAC6
HCT-116 [2] = test: Antiproliferative activity against human HCT116 cells after 48 hrs by SRB assay; assay type: functional; conditions: HCT-116, 48 h; method in brief: as §1
PC-3 = test: Antiproliferative activity against human PC3 cells after 48 hrs by SRB assay; assay type: functional; conditions: PC-3, 48 h; method in brief: as §1
[3] = target: T1, Protein deacetylase HDAC6 (Homo sapiens, UniProt Q9UBN7); test: Inhibition of full length human recombinant N-terminal GST-tagged HDAC6 expressed in Sf9 cells using RHKK(Ac) as substrate after 90 mins by fluorimetric method
T1 sequence (Q9UBN7 whole entry): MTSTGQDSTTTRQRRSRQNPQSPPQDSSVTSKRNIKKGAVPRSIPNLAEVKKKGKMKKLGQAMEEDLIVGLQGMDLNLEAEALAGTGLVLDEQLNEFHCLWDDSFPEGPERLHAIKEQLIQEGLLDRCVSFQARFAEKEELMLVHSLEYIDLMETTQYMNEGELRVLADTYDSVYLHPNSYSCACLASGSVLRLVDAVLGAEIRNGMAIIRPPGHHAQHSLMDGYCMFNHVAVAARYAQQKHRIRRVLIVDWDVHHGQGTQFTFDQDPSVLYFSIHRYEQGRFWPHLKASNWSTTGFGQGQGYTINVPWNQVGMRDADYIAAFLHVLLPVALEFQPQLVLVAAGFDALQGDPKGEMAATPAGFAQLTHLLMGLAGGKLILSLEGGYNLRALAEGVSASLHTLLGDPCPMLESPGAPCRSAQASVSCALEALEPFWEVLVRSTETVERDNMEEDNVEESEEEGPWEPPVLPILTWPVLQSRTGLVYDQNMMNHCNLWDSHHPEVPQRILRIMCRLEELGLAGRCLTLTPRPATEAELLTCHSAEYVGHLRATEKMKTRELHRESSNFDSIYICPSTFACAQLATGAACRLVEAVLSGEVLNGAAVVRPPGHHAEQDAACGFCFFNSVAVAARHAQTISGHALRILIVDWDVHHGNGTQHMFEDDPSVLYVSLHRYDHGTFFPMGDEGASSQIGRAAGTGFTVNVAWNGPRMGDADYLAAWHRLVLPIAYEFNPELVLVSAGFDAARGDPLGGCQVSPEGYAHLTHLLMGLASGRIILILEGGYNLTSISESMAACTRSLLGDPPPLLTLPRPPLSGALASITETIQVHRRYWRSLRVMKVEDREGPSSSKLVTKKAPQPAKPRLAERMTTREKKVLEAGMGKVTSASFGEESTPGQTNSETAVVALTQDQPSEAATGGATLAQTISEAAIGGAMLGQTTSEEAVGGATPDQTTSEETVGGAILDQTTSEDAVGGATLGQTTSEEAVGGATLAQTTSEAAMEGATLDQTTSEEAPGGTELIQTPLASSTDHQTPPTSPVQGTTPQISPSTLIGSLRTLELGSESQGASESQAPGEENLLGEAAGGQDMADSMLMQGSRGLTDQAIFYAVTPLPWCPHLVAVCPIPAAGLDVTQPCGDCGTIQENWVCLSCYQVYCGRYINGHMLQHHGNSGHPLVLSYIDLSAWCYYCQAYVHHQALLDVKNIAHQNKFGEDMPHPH

Homo sapiens [4] = species: Homo sapiens; test: Selectivity ratio of IC50 for full length human recombinant C-terminal GST-tagged HDAC2 to IC50 for full length human recombinant N-terminal GST-tagged HDAC6
Histone deacetylase 1 = Histone deacetylase 1 (Homo sapiens, UniProt Q13547); test: Inhibition of full length human recombinant C-terminal FLAG-His-tagged HDAC1 expressed in Sf21 cells using RHKK(Ac) as substrate after 60 mins by fluorimetric method
Histone deacetylase 2 = Histone deacetylase 2 (Homo sapiens, UniProt Q92769); test: Inhibition of full length human recombinant C-terminal GST-tagged HDAC2 expressed in insect cells using RHKK(Ac) as substrate after 60 mins by fluorimetric method
HCT-116 [5] = test: Induction of apoptosis in human HCT116 cells assessed as increase in cleaved PARP levels at 1.25 to 2.5 uM after 48 hrs Western blot method; assay type: functional, cell-based
HCT-116 [6] = test: Cell cycle arrest in human HCT116 cells assessed as accumulation at sub-G1 phase after 48 hrs by propidium iodide staining-based flow cytometric method; assay type: functional
Method in brief: (§2)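 HCT116 cells treated 48 h, then fixed overnight in 75% EtOH at -20 °C and washed in cold PBS. They were incubated 30 min at room temperature in 0.1 M phosphate-citric acid buffer (pH 7.8) and stained with propidium iodide buffer containing 0.1% Triton X-100 and RNase A. The sub-G1 fraction was measured by flow cytometry.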

HCT-116 [7] = test: Anticlonogenic activity against human HCT116 cells after 24 hrs by crystal violet staining-based assay; assay type: functional, cell-based
Method in brief: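 Cells exposed to a range of concentrations or DMSO vehicle for 24 h, washed, trypsinized and replated at 500 cells/well; after 14 days colonies were fixed and stained with 0.5% crystal violet in 70% EtOH. Colonies of more than 50 cells were counted, and survival fraction was taken relative to DMSO control.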

[8] = target: T2, Protein deacetylase HDAC6 (Homo sapiens) (UniProt Q9UBN7); test: Inhibition of HDAC6 in human HCT116 cells assessed as upregulation of acetylated tubulin levels at 2.5 uM after 6 hrs by Western blot method; assay type: cell-based
T2 sequence (whole entry): T1 sequence (Q9UBN7 whole entry)
Method in brief: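 HCT116 cells treated 6 h with compound, then lysates probed by western blot for acetyl-tubulin, with ECL detection.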

Homo sapiens [9] = species: Homo sapiens; test: Inhibition of class 1 HDAC in human HCT116 cells assessed as upregulation of acetylated histone H3 levels at 2.5 uM after 6 hrs by Western blot method; assay type: cell-based
HCT-116 [10] = test: Induction of apoptosis in human HCT116 cells assessed as increase in cleaved caspase 3 levels at 1.25 to 2.5 uM after 48 hrs Western blot method; assay type: functional, cell-based
HCT-116 [11] = test: Cell cycle arrest in human HCT116 cells assessed as accumulation at sub-G1 phase at 5 uM after 48 hrs by propidium iodide staining-based flow cytometric method; assay type: functional; method in brief: as §2

Sequence of Histone deacetylase 1 (Q13547 whole entry): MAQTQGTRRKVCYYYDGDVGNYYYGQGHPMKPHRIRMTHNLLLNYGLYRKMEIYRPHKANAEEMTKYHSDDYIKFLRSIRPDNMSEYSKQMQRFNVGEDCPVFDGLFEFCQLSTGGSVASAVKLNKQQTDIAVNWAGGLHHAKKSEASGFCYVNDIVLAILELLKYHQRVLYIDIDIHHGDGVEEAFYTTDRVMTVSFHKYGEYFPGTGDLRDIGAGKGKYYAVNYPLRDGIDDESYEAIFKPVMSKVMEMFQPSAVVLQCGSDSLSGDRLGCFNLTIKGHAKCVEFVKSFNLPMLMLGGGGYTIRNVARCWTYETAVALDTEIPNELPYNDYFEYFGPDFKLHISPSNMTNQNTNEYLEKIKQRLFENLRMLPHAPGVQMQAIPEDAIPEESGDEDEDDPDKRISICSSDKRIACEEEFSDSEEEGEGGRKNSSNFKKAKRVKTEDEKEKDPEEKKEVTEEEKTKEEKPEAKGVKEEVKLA
Sequence of Histone deacetylase 2 (Q92769 whole entry): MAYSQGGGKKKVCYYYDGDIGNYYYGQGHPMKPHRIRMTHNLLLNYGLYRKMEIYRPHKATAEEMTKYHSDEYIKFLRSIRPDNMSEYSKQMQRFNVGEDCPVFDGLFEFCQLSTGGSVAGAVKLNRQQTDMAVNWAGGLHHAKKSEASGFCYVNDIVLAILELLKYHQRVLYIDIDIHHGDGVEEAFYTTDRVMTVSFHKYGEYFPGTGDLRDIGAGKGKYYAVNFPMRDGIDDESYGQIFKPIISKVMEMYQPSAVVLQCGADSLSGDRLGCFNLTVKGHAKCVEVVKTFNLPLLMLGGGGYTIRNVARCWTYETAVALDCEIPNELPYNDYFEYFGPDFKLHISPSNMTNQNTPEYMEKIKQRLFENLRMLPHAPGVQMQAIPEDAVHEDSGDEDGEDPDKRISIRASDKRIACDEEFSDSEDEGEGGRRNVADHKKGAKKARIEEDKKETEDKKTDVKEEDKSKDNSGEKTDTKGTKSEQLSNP

SMILES	GI50 (A549) [nM]	Ratio IC50 (Homo sapiens [1])	GI50 (HCT-116 [2]) [nM]	GI50 (PC-3) [nM]	IC50 [3] [nM]	Ratio IC50 (Homo sapiens [4])	IC50 (Histone deacetylase 1) [nM]	IC50 (Histone deacetylase 2) [nM]	Activity (HCT-116 [5])	Activity (HCT-116 [6])	Activity (HCT-116 [7])	Acetylated tubulin upregulation (qualitative) [8]	Acetylated histone H3 upregulation (qualitative) (Homo sapiens [9])	Activity (HCT-116 [10])	Activity (HCT-116 [11])
Cc1c(CN(C)C)c2ccccc2n1Cc1ccc(C(=O)NO)cc1	> 5000	1580	> 5000	> 5000	6.17	> 1620	9730	> 10000							
CN(C)Cc1cn(Cc2ccc(C(=O)NO)cc2)c2ccccc12	> 5000	328	> 5000	3930	21.7	562	7130	12200							
CN(C)Cc1cn(S(=O)(=O)c2ccc(/C=C/C(=O)NO)cc2)c2ccccc12	1620	115	520	790	16.7	58	1930	970	Active	Dose-dependent effect	Dose-dependent effect	Active	inactive	Active	
Cc1c(CN(C)C)c2ccccc2n1S(=O)(=O)c1ccc(/C=C/C(=O)NO)cc1	1560	63	550	700	63	20	4010	1270	Active	Dose-dependent effect	Dose-dependent effect	Active	inactive	Active	
CN(C)C(=O)c1cn(S(=O)(=O)c2ccc(/C=C/C(=O)NO)cc2)c2ccccc12	> 5000	186	2140	3100	10.8	135	2010	1460							
CN(C)C(=O)c1cn(S(=O)(=O)c2cccc(/C=C/C(=O)NO)c2)c2ccccc12	> 5000	34	2490	> 5000	201	> 49	6910	> 10000							
Cc1c(CN(C)C)c2ccccc2n1S(=O)(=O)c1cccc(/C=C/C(=O)NO)c1	1920	21	500	1690	84.9	15	1850	1340	Active	Dose-dependent effect	Dose-dependent effect	Active	inactive	Active	
CN(C)Cc1cn(S(=O)(=O)c2cccc(/C=C/C(=O)NO)c2)c2ccccc12	1870	16	540	1030	89.3	18	1510	1640	Active	Dose-dependent effect	Dose-dependent effect	Active	inactive	Active	
CN(C)C(=O)c1cn(Cc2ccc(C(=O)NO)cc2)c2ccccc12	> 5000	714	> 5000	> 5000	8.01	> 1250	5720	> 10000							
CN1CCc2c(c3ccccc3n2Cc2ccc(C(=O)NO)cc2)C1 [TUBASTATIN A]	> 5000		> 5000	> 5000					inactive					inactive	Active
Cc1c(CN(C)C)c2ccccc2n1Cc1ccc(/C=C/C(=O)NO)cc1	3690	22	1260	2080	96.4	24	2130	2380							
CN(C)C(=O)c1cn(Cc2ccc(/C=C/C(=O)NO)cc2)c2ccccc12	3330	73	750	1890	8.5	122	627	1040	Active	Dose-dependent effect	Dose-dependent effect	Active	inactive	Active	
CN1CCc2c(c3ccccc3n2S(=O)(=O)c2cccc(/C=C/C(=O)NO)c2)C1	2450	14	640	1840	189	16	2700	3130							
CN1CCc2c(c3ccccc3n2Cc2ccc(/C=C/C(=O)NO)cc2)C1	2680	38	730	1690	41.8	39	1600	1650							
CN(C)Cc1cn(Cc2ccc(/C=C/C(=O)NO)cc2)c2ccccc12	3000	52	1390	2550	43.1	25	2250	1120							
